ChEMBL document CHEMBL5385966, “Synthesis and biological evaluation of new naphthalimide-thiourea derivatives as potent antimicrobial agents active against multidrug-resistant Staphylococcus aureus and Mycobacterium tuberculosis” (RSC Med Chem, 2024)
Values after ≈ are worked out from the molar mass of the structure shown. Active and inactive are the calls of the source. The calls are words filed in the database; no cut-off is given here.

What was measured:
Staphylococcus aureus = assay: Antibacterial activity against Staphylococcus aureus ATCC 29213 assessed as bacterial growth inhibition incubated for 16 to 18 hrs by CLSI based antibiotic susceptibility testing method; format: functional; details: time 16-18 hrs
In short: (§1)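 Broth microdilution in cation-adjusted Mueller-Hinton broth. Compounds were tested at […], with levofloxacin as reference and medium-only controls. Plates were incubated at 37 °C for 16-18 h. MIC was the lowest concentration with no visible growth; three independent determinations, each in duplicate.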

[1] = test system: Mycobacterium tuberculosis; assay: Antimycobacterial activity against Mycobacterium tuberculosis H37Rv ATCC 27294 assessed as bacterial growth inhibition incubated for 7 days by resazurin dye based broth microdilution method; format: functional; details: H37Rv ATCC 27294, 168 h, time 7 day
In short: (§2)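 Broth microdilution in Middlebrook 7H9 with 10% ADC-Tween-80 (0.2% glycerol, 0.05% Tween-80), inoculum ~10⁶ cfu/mL. Compounds came from 10 mg/mL DMSO stocks and were tested as two-fold serial dilutions at 37 °C, 7 days for M. tuberculosis H37Rv and 72 h for NTM. Growth was read visually with PrestoBlue resazurin dye; MIC was the lowest concentration preventing growth. Triplicate determinations, each in duplicate.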

Escherichia coli = assay: Antibacterial activity against Escherichia coli ATCC 25922 assessed as bacterial growth inhibition incubated for 16 to 18 hrs by CLSI based antibiotic susceptibility testing method; format: functional, organism-based; details: time 16-18 hrs; in short: as §1
Klebsiella pneumoniae = assay: Antibacterial activity against Klebsiella pneumoniae BAA 1705 assessed as bacterial growth inhibition incubated for 16 to 18 hrs by CLSI based antibiotic susceptibility testing method; format: functional, organism-based; details: time 16-18 hrs; in short: as §1
Acinetobacter baumannii = assay: Antibacterial activity against Acinetobacter baumannii BAA 1605 assessed as bacterial growth inhibition incubated for 16 to 18 hrs by CLSI based antibiotic susceptibility testing method; format: functional, organism-based; details: time 16-18 hrs; in short: as §1
Pseudomonas aeruginosa = assay: Antibacterial activity against Pseudomonas aeruginosa ATCC 27853 assessed as bacterial growth inhibition incubated for 16 to 18 hrs by CLSI based antibiotic susceptibility testing method; format: functional, organism-based; details: time 16-18 hrs; in short: as §1
[2] = test system: Mycobacteroides abscessus; assay: Antimycobacterial activity against Mycobacterium abscessus ATCC 19977 assessed as bacterial growth inhibition incubated for 72 hrs by resazurin dye based broth microdilution method; format: functional, organism-based; in short: as §2
[3] = test system: Mycolicibacterium fortuitum; assay: Antimycobacterial activity against Mycobacterium fortuitum ATCC 6841 assessed as bacterial growth inhibition incubated for 72 hrs by resazurin dye based broth microdilution method; format: functional, organism-based; in short: as §2
Mycobacteroides chelonae = assay: Antimycobacterial activity against Mycobacteroides chelonae ATCC 35752 assessed as bacterial growth inhibition incubated for 72 hrs by resazurin dye based broth microdilution method; format: functional, organism-based; in short: as §2

SMILES: O=C(CN1C(=O)c2cccc3cccc(c23)C1=O)N1CCN(C(=S)Nc2ccccc2)CC1
- MIC (Staphylococcus aureus): > 64 µg/mL
- MIC [1]: 16 µg/mL (≈ 34.9 µM)
- growth inhibition (GI) (Escherichia coli): inactive
- growth inhibition (GI) (Klebsiella pneumoniae): inactive
- growth inhibition (GI) (Acinetobacter baumannii): inactive
- growth inhibition (GI) (Pseudomonas aeruginosa): inactive
- growth inhibition (GI) [2]: inactive
- growth inhibition (GI) [3]: inactive
- growth inhibition (GI) (Mycobacteroides chelonae): inactive

SMILES: O=C1c2cccc3cccc(c23)C(=O)N1CCN1CCN(C(=S)Nc2cccc(Cl)c2)CC1
- MIC (Staphylococcus aureus): > 64 µg/mL
- MIC [1]: > 64 µg/mL
- growth inhibition (GI) (Escherichia coli): inactive
- growth inhibition (GI) (Klebsiella pneumoniae): inactive
- growth inhibition (GI) (Acinetobacter baumannii): inactive
- growth inhibition (GI) (Pseudomonas aeruginosa): inactive
- growth inhibition (GI) [2]: inactive
- growth inhibition (GI) [3]: inactive
- growth inhibition (GI) (Mycobacteroides chelonae): inactive

SMILES: O=C1c2cccc3cccc(c23)C(=O)N1CCN1CCN(C(=S)Nc2ccc(Cl)cc2)CC1
- MIC (Staphylococcus aureus): > 64 µg/mL
- MIC [1]: > 64 µg/mL
- growth inhibition (GI) (Escherichia coli): inactive
- growth inhibition (GI) (Klebsiella pneumoniae): inactive
- growth inhibition (GI) (Acinetobacter baumannii): inactive
- growth inhibition (GI) (Pseudomonas aeruginosa): inactive
- growth inhibition (GI) [2]: inactive
- growth inhibition (GI) [3]: inactive
- growth inhibition (GI) (Mycobacteroides chelonae): inactive

SMILES: O=C(CN1C(=O)c2cccc3cccc(c23)C1=O)N1CCC(NC(=S)NC23CC4CC(CC(C4)C2)C3)CC1
- MIC (Staphylococcus aureus): 4 µg/mL (≈ 7.54 µM)
- MIC [1]: 32 µg/mL (≈ 60.3 µM)
- growth inhibition (GI) (Escherichia coli): inactive
- growth inhibition (GI) (Klebsiella pneumoniae): inactive
- growth inhibition (GI) (Acinetobacter baumannii): inactive
- growth inhibition (GI) (Pseudomonas aeruginosa): inactive
- growth inhibition (GI) [2]: inactive
- growth inhibition (GI) [3]: inactive
- growth inhibition (GI) (Mycobacteroides chelonae): inactive

SMILES: O=C(CCN1C(=O)c2cccc3cccc(c23)C1=O)NC1CCN(C(=S)Nc2ccc(Cl)cc2)CC1
- MIC (Staphylococcus aureus): > 64 µg/mL
- MIC [1]: > 64 µg/mL
- growth inhibition (GI) (Escherichia coli): inactive
- growth inhibition (GI) (Klebsiella pneumoniae): inactive
- growth inhibition (GI) (Acinetobacter baumannii): inactive
- growth inhibition (GI) (Pseudomonas aeruginosa): inactive
- growth inhibition (GI) [2]: inactive
- growth inhibition (GI) [3]: inactive
- growth inhibition (GI) (Mycobacteroides chelonae): inactive

SMILES: O=C(CCN1C(=O)c2cccc3cccc(c23)C1=O)N1CCN(C(=S)Nc2ccccc2Cl)CC1
- MIC (Staphylococcus aureus): > 64 µg/mL
- MIC [1]: > 64 µg/mL
- growth inhibition (GI) (Escherichia coli): inactive
- growth inhibition (GI) (Klebsiella pneumoniae): inactive
- growth inhibition (GI) (Acinetobacter baumannii): inactive
- growth inhibition (GI) (Pseudomonas aeruginosa): inactive
- growth inhibition (GI) [2]: inactive
- growth inhibition (GI) [3]: inactive
- growth inhibition (GI) (Mycobacteroides chelonae): inactive

SMILES: O=C1c2cccc3cccc(c23)C(=O)N1CCN1CCN(C(=S)Nc2ccccc2Cl)CC1
- MIC (Staphylococcus aureus): > 64 µg/mL
- MIC [1]: > 64 µg/mL
- growth inhibition (GI) (Escherichia coli): inactive
- growth inhibition (GI) (Klebsiella pneumoniae): inactive
- growth inhibition (GI) (Acinetobacter baumannii): inactive
- growth inhibition (GI) (Pseudomonas aeruginosa): inactive
- growth inhibition (GI) [2]: inactive
- growth inhibition (GI) [3]: inactive
- growth inhibition (GI) (Mycobacteroides chelonae): inactive

SMILES: Cc1ccc(NC(=S)N2CCN(C(=O)CCN3C(=O)c4cccc5cccc(c45)C3=O)CC2)cc1
- MIC (Staphylococcus aureus): > 64 µg/mL
- MIC [1]: > 64 µg/mL
- growth inhibition (GI) (Escherichia coli): inactive
- growth inhibition (GI) (Klebsiella pneumoniae): inactive
- growth inhibition (GI) (Acinetobacter baumannii): inactive
- growth inhibition (GI) (Pseudomonas aeruginosa): inactive
- growth inhibition (GI) [2]: inactive
- growth inhibition (GI) [3]: inactive
- growth inhibition (GI) (Mycobacteroides chelonae): inactive

SMILES: Cc1ccc(NC(=S)N2CCN(CCN3C(=O)c4cccc5cccc(c45)C3=O)CC2)cc1
- MIC (Staphylococcus aureus): > 64 µg/mL
- MIC [1]: > 64 µg/mL
- growth inhibition (GI) (Escherichia coli): inactive
- growth inhibition (GI) (Klebsiella pneumoniae): inactive
- growth inhibition (GI) (Acinetobacter baumannii): inactive
- growth inhibition (GI) (Pseudomonas aeruginosa): inactive
- growth inhibition (GI) [2]: inactive
- growth inhibition (GI) [3]: inactive
- growth inhibition (GI) (Mycobacteroides chelonae): inactive

SMILES: O=C1c2cccc3cccc(c23)C(=O)N1CCN1CCN(C(=S)NC2CC2)CC1
- MIC (Staphylococcus aureus): > 64 µg/mL
- MIC [1]: > 64 µg/mL
- growth inhibition (GI) (Escherichia coli): inactive
- growth inhibition (GI) (Klebsiella pneumoniae): inactive
- growth inhibition (GI) (Acinetobacter baumannii): inactive
- growth inhibition (GI) (Pseudomonas aeruginosa): inactive
- growth inhibition (GI) [2]: inactive
- growth inhibition (GI) [3]: inactive
- growth inhibition (GI) (Mycobacteroides chelonae): inactive

SMILES: O=C(Nc1ccccc1)N1CCN(CCN2C(=O)c3cccc4cccc(c34)C2=O)CC1
- MIC (Staphylococcus aureus): 8 µg/mL (≈ 18.7 µM)
- MIC [1]: 32 µg/mL (≈ 74.7 µM)
- growth inhibition (GI) (Escherichia coli): inactive
- growth inhibition (GI) (Klebsiella pneumoniae): inactive
- growth inhibition (GI) (Acinetobacter baumannii): inactive
- growth inhibition (GI) (Pseudomonas aeruginosa): inactive
- growth inhibition (GI) [2]: inactive
- growth inhibition (GI) [3]: inactive
- growth inhibition (GI) (Mycobacteroides chelonae): inactive

SMILES: CC(C)NC(=S)N1CCN(CCN2C(=O)c3cccc4cccc(c34)C2=O)CC1
- MIC (Staphylococcus aureus): > 64 µg/mL
- MIC [1]: > 64 µg/mL
- growth inhibition (GI) (Escherichia coli): inactive
- growth inhibition (GI) (Klebsiella pneumoniae): inactive
- growth inhibition (GI) (Acinetobacter baumannii): inactive
- growth inhibition (GI) (Pseudomonas aeruginosa): inactive
- growth inhibition (GI) [2]: inactive
- growth inhibition (GI) [3]: inactive
- growth inhibition (GI) (Mycobacteroides chelonae): inactive

SMILES: O=C(CN1C(=O)c2cccc3cccc(c23)C1=O)NC1CCN(C(=S)Nc2ccc(Cl)cc2)CC1
- MIC (Staphylococcus aureus): > 64 µg/mL
- MIC [1]: > 64 µg/mL
- growth inhibition (GI) (Escherichia coli): inactive
- growth inhibition (GI) (Klebsiella pneumoniae): inactive
- growth inhibition (GI) (Acinetobacter baumannii): inactive
- growth inhibition (GI) (Pseudomonas aeruginosa): inactive
- growth inhibition (GI) [2]: inactive
- growth inhibition (GI) [3]: inactive
- growth inhibition (GI) (Mycobacteroides chelonae): inactive

SMILES: O=C1c2cccc3cccc(c23)C(=O)N1CCN1CCN(C(=S)NC23CC4CC(CC(C4)C2)C3)CC1
- MIC (Staphylococcus aureus): > 64 µg/mL
- MIC [1]: > 64 µg/mL
- growth inhibition (GI) (Escherichia coli): inactive
- growth inhibition (GI) (Klebsiella pneumoniae): inactive
- growth inhibition (GI) (Acinetobacter baumannii): inactive
- growth inhibition (GI) (Pseudomonas aeruginosa): inactive
- growth inhibition (GI) [2]: inactive
- growth inhibition (GI) [3]: inactive
- growth inhibition (GI) (Mycobacteroides chelonae): inactive

SMILES: O=C(CN1C(=O)c2cccc3cccc(c23)C1=O)NC1CCN(C(=S)NC2CCCC2)CC1
- MIC (Staphylococcus aureus): > 64 µg/mL
- MIC [1]: > 64 µg/mL
- growth inhibition (GI) (Escherichia coli): inactive
- growth inhibition (GI) (Klebsiella pneumoniae): inactive
- growth inhibition (GI) (Acinetobacter baumannii): inactive
- growth inhibition (GI) (Pseudomonas aeruginosa): inactive
- growth inhibition (GI) [2]: inactive
- growth inhibition (GI) [3]: inactive
- growth inhibition (GI) (Mycobacteroides chelonae): inactive

SMILES: O=C(CCN1C(=O)c2cccc3cccc(c23)C1=O)NC1CCN(C(=S)Nc2ccccc2)CC1
- MIC (Staphylococcus aureus): > 64 µg/mL
- MIC [1]: 64 µg/mL (≈ 132 µM)
- growth inhibition (GI) (Escherichia coli): inactive
- growth inhibition (GI) (Klebsiella pneumoniae): inactive
- growth inhibition (GI) (Acinetobacter baumannii): inactive
- growth inhibition (GI) (Pseudomonas aeruginosa): inactive
- growth inhibition (GI) [2]: inactive
- growth inhibition (GI) [3]: inactive
- growth inhibition (GI) (Mycobacteroides chelonae): inactive

SMILES: O=C(CCN1C(=O)c2cccc3cccc(c23)C1=O)N1CCN(C(=S)Nc2ccccc2)CC1
- MIC (Staphylococcus aureus): > 64 µg/mL
- MIC [1]: 32 µg/mL (≈ 67.7 µM)
- growth inhibition (GI) (Escherichia coli): inactive
- growth inhibition (GI) (Klebsiella pneumoniae): inactive
- growth inhibition (GI) (Acinetobacter baumannii): inactive
- growth inhibition (GI) (Pseudomonas aeruginosa): inactive
- growth inhibition (GI) [2]: inactive
- growth inhibition (GI) [3]: inactive
- growth inhibition (GI) (Mycobacteroides chelonae): inactive

SMILES: CCN=C(S)N1CCN(CCN2C(=O)c3cccc4cccc(c34)C2=O)CC1
- MIC (Staphylococcus aureus): > 64 µg/mL
- MIC [1]: 64 µg/mL (≈ 161 µM)
- growth inhibition (GI) (Escherichia coli): inactive
- growth inhibition (GI) (Klebsiella pneumoniae): inactive
- growth inhibition (GI) (Acinetobacter baumannii): inactive
- growth inhibition (GI) (Pseudomonas aeruginosa): inactive
- growth inhibition (GI) [2]: inactive
- growth inhibition (GI) [3]: inactive
- growth inhibition (GI) (Mycobacteroides chelonae): inactive
